Assays:
[1] = system: Plasmodium falciparum; assay: Antiplasmodial activity against chloroquine-resistant Plasmodium falciparum K1 assessed as [3H]hypoxanthine incorporation after 48 hrs by beta-plate liquid scintillation counting; format: functional, organism-based
Procedure, shortened: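 K1 strain (chloroquine- and pyrimethamine-resistant) in infected human red blood cells, RPMI 1640 with 5% Albumax, exposed to serial dilutions for 48 h at 37 °C under reduced oxygen. 0.5 µCi [3H]-hypoxanthine then added for a further 24 h. Cells harvested onto glass-fiber filters and counted. CPM expressed as % of untreated controls, IC50 taken from sigmoidal curves. Run in duplicate, repeated once.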

[2] = system: Trypanosoma brucei rhodesiense; assay: Antitrypanosomal activity against Trypanosoma brucei rhodesiense STIB900 by fluorescence assay; format: functional, organism-based
[3] = system: L6; assay: Cytotoxicity against rat L6 cells; format: cell-based
Procedure, shortened: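 Rat skeletal myoblasts (L-6) grown in RPMI 1640 with 10% FBS and 2 mM L-glutamine, exposed to serial dilutions 90 to 0.123 µg/mL at 37 °C, 5% CO2. Alamar Blue (resazurin) read-out by fluorescence (ex 536/em 588 nm) as percent of control cultures; IC50 from sigmoidal inhibition curves.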

[4] = system: MCF7; assay: Cytotoxicity against human MCF7 cells; format: cell-based
[5] = system: Plasmodium falciparum; assay: Antiplasmodial activity against Plasmodium falciparum W2; format: functional, organism-based
[6] = system: Thamnocephalus platyurus; assay: Cytotoxicity against Thamnocephalus platyurus; format: functional
Procedure, shortened: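 Instar II-III larvae hatched from cysts, tested in multiwell plates at six concentrations from 1 to 100 µM, in triplicate. Value derived by nonlinear regression.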

IC50 [5] [µM] | Structure (SMILES) | IC50 [1] [µM] | IC50 [2] [µM] | IC50 [3] [µM] | IC50 [4] [µM] | LC50 [6] [µM]
 | CC[C@H](C)[C@@H]1NC(=O)[C@H]2CSC(=N2)[C@@H]([C@@H](C)CC)NC(=O)c2csc(n2)CNC(=O)[C@H]2N=C1O[C@@H]2C [AERUCYCLAMIDE A] | 5 | 56.3 | > 168 |  | 
8.2 | Cc1oc2nc1C(=O)N[C@H](C)c1nc(cs1)C(=O)N[C@H](C(C)C)c1nc(cs1)C(=O)N[C@@H]2C [VENTURAMIDE A] |  |  |  | 13.1 | 
5.2 | Cc1oc2nc1C(=O)N[C@H]([C@@H](C)O)c1nc(cs1)C(=O)N[C@H](C(C)C)c1nc(cs1)C(=O)N[C@@H]2C [VENTURAMIDE B] |  |  |  | > 54 | 
 | CC[C@H](C)[C@@H]1NC(=O)c2csc(n2)[C@@H]([C@@H](C)CC)NC(=O)c2csc(n2)CNC(=O)[C@H]2N=C1O[C@@H]2C [AERUCYCLAMIDE B] | 0.7 | 15.9 | 120 |  | 
 | CC[C@H](C)[C@H]1NC(=O)c2coc(n2)[C@H](C(C)C)NC(=O)[C@H]2N=C(O[C@@H]2C)[C@H](C)NC(=O)c2csc1n2 [AERUCYCLAMIDE C] | 2.3 | 9.2 | 106 |  | 70.5
 | CSCC[C@@H]1NC(=O)c2csc(n2)CNC(=O)[C@H]2N=C(O[C@@H]2C)[C@H](Cc2ccccc2)NC(=O)[C@@H]2CSC1=N2 [AERUCYCLAMIDE D] | 6.3 | 50.1 | > 153 |  | 
